From PMC4642656 (Journal of Ethnopharmacology, 2015)
Like-named read-outs stand apart in the source and are kept apart here.

How the values were obtained:
Assay type in all cases: cell-based
[1] = system: Plasmodium falciparum chloroquine-resistant (W2) strain; experiment: Antiplasmodial assay
Method in brief: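 Asexual erythrocytic-stage P. falciparum W2 was kept in continuous in vitro culture. It was tested by modified semiautomated microdilution for inhibition of [G-3H]hypoxanthine incorporation. Cells were harvested onto glass-fibre filters and counted by liquid scintillation as cpm per well at each drug concentration, expressed as % of untreated controls. IC50 was taken from nonlinear regression of the dose-response curve.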

[2] = system: Plasmodium falciparum chloroquine-sensitive (D6) strain; experiment: Antiplasmodial assay; conditions: for IC50: Plasmodium falciparum
[3] = system: mouse breast cancer (4T1) cells; experiment: MTT cytotoxicity assay, 4T1 cells
[4] = system: human larynx carcinoma (HEp2) cells; experiment: MTT cytotoxicity assay, HEp2 cells
[5] = Mus musculus, 4T1, 48 h, read-out: IC50 4T1, 4T1 cells, MTT, 48 h
[6] = Homo sapiens, HEp-2, 48 h, read-out: IC50 HEp2, HEp2 cells, MTT, 48 h
[7] = read-out: IC50 4T1, 4T1 cells, MTT, 48 h
[8] = read-out: IC50 HEp2, HEp2 cells, MTT, 48 h

SMILES | IC50 ([1]; W2, read-out: IC50 W2 (chloroquine)) | IC50 ([2]; D6, read-out: IC50 D6 (chloroquine)) | SI: selectivity index [IC50 vero/IC50 (D6)] ([2]; Table 1) | IC50 ([1]; W2, read-out: IC50 W2) | IC50 [3, 5] | IC50 [4, 6] | IC50 ([2]; D6, read-out: IC50 D6) | IC50 [3, 7] | IC50 [4, 8] | IC50 ([4]; read-out: IC50 HEp2, HEp2 cells, MTT, 48 h, listed as niloticin (8))
CCN(CC)CCCC(C)Nc1ccnc2cc(Cl)ccc12 (stereo not shown) [Chloroquine, reference compound] | 0.108 µM | 0.0077 µM | 5701 |  |  |  |  |  |  | 
CC(=O)O[C@H]1C[C@@H]2[C@@]3(C)CCC(=O)C(C)(C)[C@@H]3C[C@@H](O)[C@@]2(C)C2=CC[C@@H](c3ccoc3)[C@@]21C [Mzikonone (3), mzikonone] |  |  |  | 40.5 ± 3.7 µM | 38.8 ± 0.4 µM | 59.3 ± 1 µM | 36.6 ± 0.8 µM |  |  | 
CC(=O)O[C@@H]1C[C@H]2C(C)(C)C(=O)C=C[C@]2(C)[C@H]2CC[C@]3(C)C(=CC[C@H]3c3ccoc3)[C@@]21C [Azadirone (1), azadirone] |  |  |  | 29.6 ± 1 µM | < 20 µM | < 20 µM | 23.4 ± 0.2 µM | 14.4 µM | 12.8 µM | 
C[C@H](C[C@@H](O)[C@@H]1OC1(C)C)[C@@H]1CC[C@]2(C)C3=CC[C@H]4C(C)(C)C(=O)CC[C@]4(C)[C@H]3CC[C@@]12C [Niloticin (8), niloticin] |  |  |  | 77 ± 5.7 µM | < 20 µM |  | 48.2 ± 2.3 µM | 14.5 ± 0.5 µM | 6.9 ± 0.6 µM | < 20 µM
